ChEMBL document CHEMBL1125464, “1,3,6-trisubstituted indoles as peptidoleukotriene antagonists: benefits of a second, polar, pyrrole substituent” (J Med Chem, 1992)
One block for each compound: values may come before it.

How the values were obtained:
[1] = species on record: Cavia porcellus; assay: Compound was evaluated for the displacement of [3H]LTD4 on guinea pig lung parenchymal membranes; set-up: species or system Lung parenchyma
In short: (§1)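 Membranes from perfused lungs of male Hartley guinea pigs (300-400 g) in PIPES pH 7.5 with 10 mM CaCl2, 10 mM MgCl2, 2 mM cysteine and 2 mM glycine. 1 nM 3H-LTD4 at 22 °C for 30 min; nonspecific binding with 2 uM LTD4. Filtration, then scintillation counting. IC50 by nonlinear least squares, Ki by Cheng-Prusoff; mean of two experiments in duplicate.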

[2] = species on record: Cavia porcellus; assay: Dissociation constant on guinea pig tracheal spirals utilizing LTE4 as agonist; details: Trachea
[3] = species on record: Cavia porcellus; assay: Inhibition of LTE4 (8 nM) induced contraction of guinea pig tracheal spirals at a concentration of 0.1 uM; type: functional, Trachea
In short: (§2)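 Paired tracheal spirals at 37 °C in Krebs gassed with 95% O2/5% CO2 under 2 g tension, given repeated LTE4 challenges of 10 min. Compound or vehicle added 10 min before a third challenge. % inhibition = (2nd − 3rd response)/2nd × 100, corrected by subtracting the vehicle value. Paired t test, n ≥ 4.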

[4] = species on record: Cavia porcellus; assay: Inhibition of LTE4 (8 nM) induced contraction of guinea pig tracheal spirals at a concentration of 3.3 uM; type: functional, Trachea; in short: as §2
[5] = test system: Cavia porcellus; assay: Protection of conscious guinea pig lung function was determined by comparison of time required for the challenged animals to exhibit labored abdominal breathing after oral dose of 10 uM/kg; type: functional
In short: (§3)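 Conscious guinea pigs pretreated with indomethacin (10 mg/kg ip) and propranolol (5 mg/kg ip). Compound in PEG400 (<10% v/v)/PBS given orally 180 min before a challenge of up to 5 min with aerosolized 60 uM LTD4. Time to abdominal dyspnea scored blind. % protection is taken against vehicle controls; no end point by 300 s counts as 100%. Unpaired t test.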

[6] = Negative logarithm of the molar dissociation constant; type: ADME
In short: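 Paired guinea pig tracheal spirals at 37 °C in Krebs gassed with 95% O2/5% CO2, 2 g resting tension. Responses expressed relative to 30 uM carbachol. Antagonist or vehicle preincubated 30 min, then cumulative LTE4 concentration-response curves, one per tissue. EC50 by linear regression; KB = [antagonist]/(dose ratio − 1), per Furchgott.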

[7] = test system: Cavia porcellus; assay: Protection of conscious guinea pig lung function was determined by comparison of time required for the challenged animals to exhibit labored abdominal breathing after oral dose of 30 uM/kg; type: functional; in short: as §3
[8] = species on record: Cavia porcellus; assay: Inhibition of LTE4 (8 nM) induced contraction of guinea pig tracheal spirals at a concentration of 0.33 uM; type: functional, Trachea; in short: as §2
[9] = species on record: Cavia porcellus; assay: Inhibition of LTE4 (8 nM) induced contraction of guinea pig tracheal spirals at a concentration of 0.50 uM; type: functional, Trachea; in short: as §2
[10] = test system: Cavia porcellus; assay: Protection of conscious guinea pig lung function was determined by comparison of time required for the challenged animals to exhibit labored abdominal breathing after oral dose of 1 uM/kg; type: functional; in short: as §3
[11] = test system: Cavia porcellus; assay: Protection of conscious guinea pig lung function was determined by comparison of time required for the challenged animals to exhibit labored abdominal breathing after oral dose of 3 uM/kg; type: functional; in short: as §3
[12] = species on record: Cavia porcellus; assay: Inhibition of LTE4 (8 nM) induced contraction of guinea pig tracheal spirals at a concentration of 10 nM; type: functional, Trachea; in short: as §2
[13] = species on record: Cavia porcellus; assay: Inhibition constant for the displacement of [3H]LTD4 on guinea pig lung parenchymal membranes; set-up: species or system Lung parenchyma; in short: as §1
[14] = species on record: Cavia porcellus; assay: Inhibition of LTE4 (8 nM) induced contraction of guinea pig tracheal spirals at a concentration of 100 nM; type: functional, Trachea; in short: as §2

Ki [1]: 0.54 nM
Compound: CCN(CC)C(=O)CCc1cn(Cc2ccc(C(=O)NS(=O)(=O)c3ccccc3C)cc2OC)c2cc(C(=O)NCC3CCCC3)ccc12

Kb [2]: 20.7 nM
Compound: COc1cc(C(=O)O)ccc1Cn1ccc2ccc(NC(=O)CC3CCCC3)cc21
Inhibition [3]: 34%

Compound: CCCCOC(=O)Nc1ccc2cc(C)n(Cc3ccc(C(=O)O)cc3OC)c2c1
Inhibition [4]: 41%

Ki [1]: 1.87 nM
Compound: COc1cc(C(=O)NS(=O)(=O)c2ccccc2C)ccc1Cc1nn(C)c2ccc(C(=O)NCC3CCCC3)cc12

Kb [2]: 0.65 nM
Ki [1]: 2.32 nM
Compound: COc1cc(C(=O)NS(=O)(=O)c2ccccc2C)ccc1Cn1cc(CC(C)C(=O)N(C)C)c2ccc(C(=O)NCC3CCCC3)cc21 (stereo not given)
Protection [5]: 37%

Kb [2]: 0.0197 nM
Compound: CNC(=O)CCc1cn(Cc2ccc(C(=O)NS(=O)(=O)c3ccccc3)cc2OC)c2cc(NC(=O)CC3CCCC3)ccc12
Protection [5]: 74%

pKB [6]: 7.67
Compound: COc1cc(C(=O)O)ccc1Cc1cn(C2CCCC2)c2ccc(NC(=O)OC3CCCC3)cc12

Compound: COc1cc(C(=O)O)ccc1Cc1cn(C)c2ccc(NC(=O)CC3CCCC3)cc12
Inhibition [3]: 94%

Kb [2]: 0.243 nM
Compound: COc1cc(C(=O)NS(=O)(=O)c2ccccc2)ccc1Cn1ccc2ccc(NC(=O)CC3CCCC3)cc21
Protection [7]: 43%

Kb [2]: 155 nM
Compound: CCCCOC(=O)Nc1ccc2ccn(Cc3ccc(C(=O)O)cc3OC)c2c1
Inhibition [8]: 25%
Inhibition [9]: 54%

Compound: COc1cc(C(=O)O)ccc1Cn1cc(Cl)c2ccc(NC(=O)OC3CCCC3)cc21
Inhibition [3]: 41%

Kb [2]: 7.73 nM
Compound: COc1cc(C(=O)NS(=O)(=O)c2ccccc2)ccc1Cn1c2c(c3ccc(NC(=O)CC4CCCC4)cc31)CCCC2

Kb [2]: 0.106 nM
Compound: COc1cc(C(=O)NS(=O)(=O)c2ccccc2C)ccc1Cn1ccc2ccc(NC(=O)CC3CCCC3)cc21
Protection [10]: 40%

Ki [1]: 9.89 nM
Compound: COc1cc(C(=O)NS(=O)(=O)c2ccccc2C)ccc1Cn1cc(C)c2ccc(C(=O)NCC3CCCC3)cc21

Kb [2]: 0.095 nM
Compound: COc1cc(C(=O)NS(=O)(=O)c2ccccc2C)ccc1Cn1cc(CCC(N)=O)c2ccc(NC(=O)CC3CCCC3)cc21
Protection [11]: 63%

Compound: COc1cc(C(=O)O)ccc1Cc1nn(C)c2ccc(C(=O)NCC3CCCC3)cc12
Inhibition [4]: 37%

pKB [6]: 9.84
Compound: COc1cc(C(=O)NS(=O)(=O)c2ccccc2)ccc1Cc1c[nH]c2ccc(NC(=O)OC3CCCC3)cc12

pKB [6]: 7.72
Compound: CCCn1cc(Cc2ccc(C(=O)O)cc2OC)c2cc(NC(=O)OC3CCCC3)ccc21

Ki [1]: 4.9 nM
Compound: CCN(CC)C(=O)/C=C/c1cn(Cc2ccc(C(=O)NS(=O)(=O)c3ccccc3C)cc2OC)c2cc(C(=O)NCC3CCCC3)ccc12

pKB [6]: 7.84
Compound: COc1cc(C(=O)O)ccc1Cc1cn(C)c2ccc(NC(=O)OC3CCCC3)cc12

Kb [2]: 0.718 nM
Compound: COc1cc(C(=O)NS(=O)(=O)c2ccccc2)ccc1Cn1cc(Cl)c2ccc(NC(=O)OC3CCCC3)cc21

pKB [6]: 7.84
Compound: COc1cc(C(=O)NS(=O)(=O)c2ccccc2)ccc1Cc1cn(C2CCCC2)c2ccc(NC(=O)OC3CCCC3)cc12

Kb [2]: 10.3 nM
Compound: COc1cc(C(=O)NS(=O)(=O)c2ccccc2)ccc1Cn1cc(CCC(N)=O)c2ccc(OCCC3CCCC3)cc21
Inhibition [12]: 29%

Kb [2]: 0.289 nM
Compound: COc1cc(C(=O)NS(=O)(=O)c2ccccc2C)ccc1Cn1cc(CCC(=O)N2CCOCC2)c2ccc(C(=O)NCC3CCCC3)cc21
Protection [5]: 53%

Kb [2]: 14.2 nM
Ki [13]: 86.8 nM
Compound: COc1cc(C(=O)NS(=O)(=O)c2ccccc2)ccc1Cn1ccc2ccc(C(=O)NCC3CCCC3)cc21
Inhibition [14]: 46%

Compound: CCCC(=O)c1cn(Cc2ccc(C(=O)NS(=O)(=O)c3ccccc3)cc2OC)c2cc(NC(=O)CC3CCCC3)ccc12
Kb [2]: 0.496 nM

Kb [2]: 0.29 nM
Compound: COc1cc(C(=O)NS(=O)(=O)c2ccccc2)ccc1Cn1ccc2ccc(NC(=O)OC3CCCC3)cc21
